Test results as given in ChEMBL document CHEMBL1255505, “Synthesis of new series of quinoxaline based MAO-inhibitors and docking studies” (Eur J Med Chem, 2010).

Assays:
[1] = Selectivity index ratio of IC50 for MAOB to IC50 for MAOA
Summary of the method: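 Bovine brain mitochondria (6 mg/ml) in 0.25 M phosphate buffer, pH 7.4, with 0.1 mM isoform-specific substrate. Compound in propylene glycol at 0.5 nM–0.1 M; 60 min at 37 °C, perchloric acid stop, fluorimetric read. Six samples in duplicate; ratio of the MAO-B and MAO-A IC50s.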

[2] = Inhibition of MAOA by spectrofluorimetry
[3] = target: Amine oxidase [flavin-containing] B (Bos taurus) (UniProt P56560)
Sequence of Amine oxidase [flavin-containing] B (Bos taurus) (P56560 whole entry, looked up): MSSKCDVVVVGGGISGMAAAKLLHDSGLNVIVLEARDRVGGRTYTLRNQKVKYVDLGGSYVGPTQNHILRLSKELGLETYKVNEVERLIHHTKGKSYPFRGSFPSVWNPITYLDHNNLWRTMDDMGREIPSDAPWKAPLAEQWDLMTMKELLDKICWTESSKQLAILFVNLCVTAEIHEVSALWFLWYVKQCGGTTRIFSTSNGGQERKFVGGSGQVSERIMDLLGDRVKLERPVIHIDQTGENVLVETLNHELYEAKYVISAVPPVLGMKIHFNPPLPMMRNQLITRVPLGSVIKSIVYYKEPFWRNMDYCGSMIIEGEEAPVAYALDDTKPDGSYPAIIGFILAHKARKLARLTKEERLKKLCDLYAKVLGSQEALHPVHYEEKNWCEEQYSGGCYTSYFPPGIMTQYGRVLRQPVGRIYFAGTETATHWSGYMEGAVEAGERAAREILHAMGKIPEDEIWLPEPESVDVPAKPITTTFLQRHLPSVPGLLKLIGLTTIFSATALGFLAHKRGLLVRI

SMILES | Ratio IC50 [1] | IC50 [2] | IC50 [3]
O=C(c1ccccc1)c1nc2ccccc2n2c(-c3ccccc3)nnc12 | 88800 | 0.0027 µM | 240 µM
COc1ccc(/C=N/Nc2nc3ccccc3nc2Cc2ccccc2)cc1 | – | – | 79 µM
COc1ccc(/C=N/Nc2nc3ccccc3nc2Cc2ccccc2)cc1OC | 8210 | 0.056 µM | 460 µM
O=C(c1ccccc1)c1nc2ccccc2n2c(-c3ccc([N+](=O)[O-])cc3)nnc12 | 10400 | 0.022 µM | 230 µM
COc1ccc(-c2nnc3c(C(=O)c4ccccc4)nc4ccccc4n23)cc1OC | 12600 | 0.0068 µM | 86 µM
Clc1ccc(/C=N/Nc2nc3ccccc3nc2Cc2ccccc2)cc1 | 1100 | 0.076 µM | 84 µM
c1ccc(Cc2nc3ccccc3n3c(-c4ccccc4)nnc23)cc1 | 12000 | 0.082 µM | 980 µM
C=NNc1nc2ccccc2nc1Cc1ccccc1 | 10400 | 0.086 µM | 950 µM
C(=N\Nc1nc2ccccc2nc1Cc1ccccc1)/c1ccccc1 | 3950 | 0.081 µM | 320 µM
CN(C)c1ccc(-c2nnc3c(C(=O)c4ccccc4)nc4ccccc4n23)cc1Br | – | – | 73 µM
COc1cc(/C(C)=N/Nc2nc3ccccc3nc2Cc2ccccc2)cc(OC)c1OC | 8960 | 0.029 µM | 260 µM
Clc1ccccc1/C=N/Nc1nc2ccccc2nc1Cc1ccccc1 | 15000 | 0.0058 µM | 87 µM
CN(C)c1ccc(/C=N/Nc2nc3ccccc3nc2Cc2ccccc2)cc1 | 10600 | 0.083 µM | 880 µM
COc1ccc(-c2nnc3c(C(=O)c4ccccc4)nc4ccccc4n23)cc1 | – | – | 85 µM
COc1ccccc1/C=N/Nc1nc2ccccc2nc1Cc1ccccc1 | 9510 | 0.083 µM | 790 µM
C(=N\Nc1nc2ccccc2nc1Cc1ccccc1)/c1ccc2c(c1)OCO2 | – | – | 87 µM
Cc1ccsc1/C=N/Nc1nc2ccccc2nc1Cc1ccccc1 | – | – | 860 µM
O=C(c1ccccc1)c1nc2ccccc2n2cnnc12 | 1250 | 0.75 µM | 940 µM
O=C(c1ccccc1)c1nc2ccccc2n2c(-c3ccccc3Cl)nnc12 | 4310 | 0.088 µM | 380 µM
c1ccc(Cc2nc3ccccc3n3cnnc23)cc1 | 1090 | 0.087 µM | 95 µM
Clc1ccccc1-c1nnc2c(Cc3ccccc3)nc3ccccc3n12 | 11800 | 0.0061 µM | 72 µM
CN(C)c1ccc(-c2nnc3c(C(=O)c4ccccc4)nc4ccccc4n23)cc1 | 2.7e+06 | 0.0027 µM | 7300 µM

Now from value to compound:

Ratio IC50 [1] | IC50 [2] | IC50 [3] | SMILES
3e+06 | 0.0028 µM | 8400 µM | C/C(=N\Nc1nc2ccccc2nc1Cc1ccccc1)c1ccc(O)cc1
– | – | 89 µM | C/C(=N\Nc1nc2ccccc2nc1Cc1ccccc1)c1ccc([N+](=O)[O-])cc1
2.32e+06 | 0.0034 µM | 7900 µM | Oc1ccc(/C=N/Nc2nc3ccccc3nc2Cc2ccccc2)cc1
12400 | 0.079 µM | 980 µM | C/C(=N\Nc1nc2ccccc2nc1Cc1ccccc1)c1ccccc1
13300 | 0.064 µM | 850 µM | C/C(=N\Nc1nc2ccccc2nc1Cc1ccccc1)c1cccs1
10800 | 0.091 µM | 980 µM | C/C(=N\Nc1nc2ccccc2nc1Cc1ccccc1)c1ccccn1
3140 | 0.089 µM | 280 µM | COc1ccc(/C(C)=N/Nc2nc3ccccc3nc2Cc2ccccc2)cc1
87700 | 0.0098 µM | 860 µM | C/C(=N\Nc1nc2ccccc2nc1Cc1ccccc1)c1ccc(N)cc1
8600 | 0.086 µM | 740 µM | C/C(=N\Nc1nc2ccccc2nc1Cc1ccccc1)c1ccc(C)cc1
